Results from ChEMBL document CHEMBL2021780, “Antineoplastic agents. 548. Synthesis of iodo- and diiodocombstatin phosphate prodrugs” (J Nat Prod, 2012).
pIC50: −log10 of the molar value. ≈ marks a conversion by molar mass, not a printed value.

Experiments:
[1] = tested on: P388; experiment: Growth inhibition of mouse P388 cells after 48 hrs by Z1 Beckman/Coulter particle counter analysis; assay type: functional; settings: P388, 48 h, read-out: ED50 (the source's name)
How it was run: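 Mouse P388 leukemia cells were incubated 24 h in 10% horse serum/Fisher medium, then exposed 48 h to serial compound dilutions. ED50 was calculated from cell counts on a Coulter Z1 particle counter.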

[2] = tested on: SF-268; experiment: Growth inhibition of human SF268 cells after 48 hrs by sulforhodamine B assay; assay type: functional; settings: SF-268, 48 h
How it was run: (§1)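 NCI sulforhodamine B assay. Cells were seeded in 5% FBS/RPMI-1640 and incubated 24 h. Serial compound dilutions were then added for 48 h. Cells were fixed with trichloroacetic acid, stained with SRB and read by microplate reader. GI50 is the concentration giving 50% reduction in net protein increase, calculated from optical density data.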

[3] = tested on: Neisseria gonorrhoeae; experiment: Antibacterial activity against Neisseria gonorrhoeae ATCC 49226 by broth microdilution method; assay type: functional
How it was run: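 Broth microdilution followed NCCLS standard methods. Compounds were reconstituted in sterile DMSO and diluted in the appropriate medium immediately before testing. MIC was taken as the lowest concentration giving no visible growth (optically clear). Assays were repeated on separate days.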

[4] = tested on: KM-20L2; experiment: Growth inhibition of human KM20L2 cells after 48 hrs by sulforhodamine B assay; assay type: functional; settings: KM-20L2, 48 h; how it was run: as §1
[5] = tested on: DU-145; experiment: Growth inhibition of human DU145 cells after 48 hrs by sulforhodamine B assay; assay type: functional; settings: DU-145, 48 h; how it was run: as §1
[6] = tested on: MCF7; experiment: Growth inhibition of human MCF7 cells after 48 hrs by sulforhodamine B assay; assay type: functional; settings: MCF7, 48 h; how it was run: as §1
[7] = tested on: NCI-H460; experiment: Growth inhibition of human NCI-H460 cells after 48 hrs by sulforhodamine B assay; assay type: functional; settings: NCI-H460, 48 h; how it was run: as §1
[8] = tested on: BXPC-3; experiment: Growth inhibition of human BxPC3 cells after 48 hrs by sulforhodamine B assay; assay type: functional; settings: BXPC-3, 48 h; how it was run: as §1
[9] = Solubility of the compound in water; assay type: physicochemical
How it was run: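 Solubility expressed as amount dissolving in 1 mL H₂O at 25 °C.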

[10] = tested on: HUVEC; experiment: Antiangiogenic activity in HUVEC assessed as cell growth at 0.01 ug/ml after 24 hrs by sulforhodamine B assay relative to control; assay type: functional, Homo sapiens
[11] = tested on: HUVEC; experiment: Antiangiogenic activity in HUVEC assessed as cell growth at 0.00001 ug/ml after 24 hrs by sulforhodamine B assay relative to control; assay type: functional; settings: Homo sapiens, read-out: Activity
[12] = tested on: HUVEC; experiment: Antiangiogenic activity in HUVEC assessed as reduction of number of junctions at 0.001 ug/ml after 24 hrs by matrigel assay relative to control; assay type: functional, Homo sapiens; design: scale not given: the % may be the effect or the level left
How it was run: (§2)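 Commercial HUVECs grown in EGM-2 were seeded at 2 × 10⁵ cells/mL onto Matrigel, which had been polymerized 15 min at rt and then 30 min at 37 °C, per NCI DTP protocol. Compound was added and cells were incubated 24 h, then imaged by inverted microscopy. Cord length and junction number were scored against untreated control on a scale from − (none) to +++ (same as control), with ++ = 50% of control.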

[13] = Growth inhibition of human KAT4 cells after 48 hrs by sulforhodamine B assay; assay type: functional; settings: KAT-4, 48 h
[14] = tested on: SW-1736; experiment: Growth inhibition of human SW1736 cells after 48 hrs by sulforhodamine B assay; assay type: functional; settings: SW-1736, 48 h
[15] = tested on: HUVEC; experiment: Antiangiogenic activity in HUVEC assessed as cell growth at 0.001 ug/ml after 24 hrs by sulforhodamine B assay relative to control; assay type: functional, Homo sapiens; settings: Homo sapiens, HUVEC, 24 h; read-out: Activity
[16] = tested on: HUVEC; experiment: Antiangiogenic activity in HUVEC assessed as cell growth inhibition after 48 hrs by sulforhodamine B assay; assay type: functional, cell-based; settings: Homo sapiens
How it was run: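 HUVECs were grown in EGM-2 medium and tested with the standard SRB growth assay following NCI Developmental Therapeutics Program Matrigel antiangiogenesis protocols. IC50 (concentration causing 50% inhibition) was calculated from plotted data.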

[17] = tested on: HUVEC; experiment: Antiangiogenic activity in HUVEC assessed as cell growth at 0.0001 ug/ml after 24 hrs by sulforhodamine B assay relative to control; assay type: functional, Homo sapiens
[18] = tested on: HUVEC; experiment: Antiangiogenic activity in HUVEC assessed as reduction of cord length at 0.001 ug/ml after 24 hrs by matrigel assay relative to control; assay type: functional, Homo sapiens; design: scale not given: the % may be the effect or the level left; how it was run: as §2
[19] = Inhibition of purified tubulin assembly after 20 mins
How it was run: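 Purified tubulin at 10 μM in 0.8 M monosodium glutamate (pH 6.6), 0.4 mM GTP and 4% (v/v) DMSO, with varying compound concentrations. Extent of assembly was measured after 20 min at 30 °C.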

Row | Compound | EC50 [1] [µg/mL] | GI50 [2] [µg/mL] | MIC [3] [µg/mL] | GI50 [4] [µg/mL] | GI50 [5] [µg/mL] | GI50 [6] [µg/mL] | GI50 [7] [µg/mL] | GI50 [8] [µg/mL] | solubility ([9]; buffer) | Activity [10] [%] | growth at 10 pg/mL [11] [%] | Activity [12] [%] | GI50 [13] [µg/mL] | GI50 [14] [µg/mL] | growth at 0.001 µg/mL [15] [%] | IC50 [16] [µg/mL] | Activity [17] [%] | Activity [18] [%] | solubility ([9]; water, read-out: solubility) [µg/mL] | pIC50 [19]
1 | C1COCCN1.C1COCCN1.COc1ccc(/C=C\c2cc(I)c(OC)c(OC)c2)cc1OP(=O)(O)O | 0.0032 | 0.0037 | 16 | 0.24 | 0.0026 | 0.0047 | 0.0036 | 0.21 |  |  |  |  |  |  |  |  |  |  |  | 
2 | C1COCCN1.C1COCCN1.COc1ccc(/C=C\c2cc(I)c(OC)c(I)c2)cc1OP(=O)(O)O | 0.014 | 0.054 | < 0.5 | > 1 | 0.028 | 0.066 | 0.033 | 0.35 |  |  |  |  |  |  |  |  |  |  |  | 
3 | COc1ccc(/C=C\c2cc(I)c(OC)c(I)c2)cc1OP(=O)([O-])[O-].[Li+].[Li+] | 0.021 | 0.05 | < 0.5 |  | 0.032 |  | 0.05 | 0.37 | >= 4 mg/ml |  |  |  |  |  |  |  |  |  |  | 
4 | COc1ccc(/C=C\c2cc(I)c(OC)c(OC)c2)cc1OP(=O)([O-])[O-].[K+].[K+] | 0.0021 | 0.0057 |  | 0.41 | 0.0038 | 0.0064 | 0.0043 | 0.381 | 14000 µg/mL | 1 | 95 | 75 | 0.37 | > 10 | 10 | 0.00025 | 77 | 50 |  | 
5 | COc1ccc(/C=C\c2cc(I)c(OC)c(I)c2)cc1OP(=O)(O)O.OCN(CO)CO.OCN(CO)CO | 0.026 | 0.04 | < 0.5 | 0.94 | 0.021 | 0.047 | 0.025 | 0.33 |  |  |  |  |  |  |  |  |  |  |  | 
6 | COc1ccc(/C=C\c2cc(F)c(OC)c(OC)c2)cc1O [FLUORCOMBSTATIN] | 0.002 (≈ 0.00657 µM) | 0.0016 (≈ 0.00526 µM) |  | > 1 | 0.0019 (≈ 0.00624 µM) | 0.0027 (≈ 0.00887 µM) | 0.0032 (≈ 0.0105 µM) |  |  |  |  |  |  |  |  |  |  |  |  | 
7 | COc1ccc(/C=C\c2cc(O)c(OC)c(OC)c2)cc1O | 0.26 (≈ 0.86 µM) | 0.0083 (≈ 0.0275 µM) |  | 1.2 (≈ 3.97 µM) | 0.0043 (≈ 0.0142 µM) | 0.49 (≈ 1.62 µM) | 0.19 (≈ 0.628 µM) | 2.3 (≈ 7.61 µM) |  |  |  |  |  |  |  |  |  |  |  | 
8 | COC(=O)[C@@H](N)Cc1c[nH]c2ccccc12.COC(=O)[C@@H](N)Cc1c[nH]c2ccccc12.COc1ccc(/C=C\c2cc(I)c(OC)c(I)c2)cc1OP(=O)(O)O | 0.017 | 0.086 | < 0.5 | > 1 | 0.026 | 0.22 | 0.033 | 0.37 |  |  |  |  |  |  |  |  |  |  |  | 
9 | C1CCNCC1.C1CCNCC1.COc1ccc(/C=C\c2cc(I)c(OC)c(OC)c2)cc1OP(=O)(O)O | 0.0026 | 0.0044 |  | 0.51 | 0.0029 | 0.0065 | 0.0036 | 0.32 |  |  |  |  |  |  |  |  |  |  | ≥ 4000 | 
10 | COc1ccc(/C=C\c2cc(OC)c(OC)c(OC)c2)cc1OP(=O)([O-])[O-].[Na+].[Na+] [FOSBRETABULIN DISODIUM] | 0.0004 | 0.036 |  | 0.034 | 0.0072 |  | 0.029 | 0.23 |  |  |  |  |  |  |  |  |  |  |  | < 4.40
